NPY-Y2 antag: NPY-Y2 (human) receptor antagonism. 140,000 tested, 0.99% active. NPY-Y2 expressing cells, antagonist mode. AID 793. inhibition, % at 2.7 µM; in the data active means inhibition above about 17%;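 further: 0% = vehicle with agonist challenge and 100% = reference antagonist with challenge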
NPY2 pot ag: human NPY-Y2 potentiation or agonism, primary screen. AID 1359. cells expressing NPY-Y2, potentiator/agonist read-out. 220,000 tested, 0.45% active. activation, % at 3.6 µM; in the data active means activation above about 27%;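 further: cells stimulated with NPY near EC25 plus isoproterenol at EC100; 0% = vehicle plus submaximal agonist and 100% = vehicle plus saturating agonist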
NPY1 pot ag: potentiators or agonists of human neuropeptide Y receptor Y1; 220,000 tested, 0.37% active; activation, % at 3.6 µM; P25929; NPY-Y1 expressing cells, potentiator/agonist activation; AID 1304; in the data active means activation above about 33%, passing the limit was not always enough;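 further: cells stimulated with NPY at EC10 then isoproterenol at EC100; 0% = low agonist plus stimulus and 100% = saturating agonist plus stimulus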
Target sequence (P25929 whole entry, looked up): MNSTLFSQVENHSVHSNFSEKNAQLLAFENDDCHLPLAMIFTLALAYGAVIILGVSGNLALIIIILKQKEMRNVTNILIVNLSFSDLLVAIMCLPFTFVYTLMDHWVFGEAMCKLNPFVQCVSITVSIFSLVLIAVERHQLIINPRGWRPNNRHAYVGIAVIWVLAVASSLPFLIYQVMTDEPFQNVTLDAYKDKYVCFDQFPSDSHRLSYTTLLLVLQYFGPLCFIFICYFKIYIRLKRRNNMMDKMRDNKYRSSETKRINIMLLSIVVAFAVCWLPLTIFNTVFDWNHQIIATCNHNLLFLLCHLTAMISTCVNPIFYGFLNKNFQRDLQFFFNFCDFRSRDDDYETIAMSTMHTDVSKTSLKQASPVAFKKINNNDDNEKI
NPY-Y1 antag: NPY-Y1 (human) receptor antagonism; inhibition, % at 3.6 µM; P25929; HEK293-CNG Y1 cells, membrane potential fluorescence; NPY at EC95, then isoproterenol; 200,000 tested, 1% active; AID 1040;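 active means inhibition above the campaign mean inhibition of all tested compounds plus 3 SD, cut at about 20% in these data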;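 further: 0% = DMSO wells given NPY plus isoproterenol and 100% = isoproterenol alone without NPY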
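Benchmarks – high control isoproterenol alone, low control NPY with isoproterenol · Material – HEK293 Y1/CNG channel cell line · Times – dye 3 h, compound 60 min room temperature, stimulation 45 min · Probe or stimulus – NPY (25 nM), isoproterenol (1 µM), Ro 20-1724 (25 µM) · Evaluation – % inhibition of NPY effect · Signal – fluorescence, membrane potential probe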
NPY-Y2 pot conf: confirmation of human NPY-Y2 receptor potentiators or agonists; AID 1539; 450 tested, 20% active; shares compounds with NPY2 pot ag; activation, % at 3.6 µM; cell-based NPY-Y2 potentiator/agonist assay; in the data active means activation above about 33%
NPY-Y1 counter: NPY-Y1 potentiation or agonism as NPY-Y2 counter-screen | activation, % at 3.6 µM | 450 tested, 20% active | Y1 HEK293-CNG cells, membrane potential fluorescence | shares compounds with NPY2 pot ag; in the data active means activation above about 45%;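 further: cells stimulated with submaximal NPY then isoproterenol with phosphodiesterase inhibitor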
NPY-Y1 agonist 2: human NPY-Y1 agonism as NPY-Y2 potentiator counter-screen. shares compounds with NPY2 pot ag. HEK293 Y1-CNGC, membrane potential fluorescence. activation, % at 3.6 µM. 450 tested, 37% active;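 active means activation above the mean of DMSO-only control wells plus 3 SD, cut at about 18% in these data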;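 further: cells stimulated with 1 µM isoproterenol plus the PDE inhibitor Ro 20-1724; 0% = isoproterenol with DMSO and no NPY and 100% = 40 nM NPY; Y1 agonists lower the membrane potential dye signal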
CNGC inh: counter-screen for NPY-Y2 potentiators: inhibitors of CNG channel activity. AID 1703. inhibition, % at 3.6 µM. shares compounds with NPY2 pot ag. 450 tested, 32% active. HEK293-CNG parental, isoproterenol cAMP, membrane potential fluorescence;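 active means inhibition above the control-well mean plus 3 SD of those wells, cut at about 22% in these data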;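 further: 0% = DMSO with isoproterenol and 100% = DMSO without isoproterenol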
NPY-Y2 ag 2: counter-screen for NPY-Y2 potentiators: agonists of human NPY-Y2; shares compounds with NPY2 pot ag; HEK293 Y2/CNGC cells, membrane potential fluorescence, agonist mode; activation, % at 3.6 µM; 450 tested, 56% active; AID 1710;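 active means activation above the mean of solvent-only control wells plus 3 SD, cut at about 10% in these data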;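 further: cells stimulated by isoproterenol with no NPY added so direct agonism is tested; 0% = DMSO with isoproterenol alone and 100% = NPY at EC100 plus isoproterenol; agonism lowers probe fluorescence through less cAMP and CNG channel opening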
* hit, by the source's call; . = no result shown; ! = a repeat was not active. The list is not random: actives were taken first. Their share in the collection is about 1.8%.

SMILES	NPY-Y2 antag	NPY2 pot ag	NPY1 pot ag	NPY-Y1 antag	NPY-Y2 pot conf	NPY-Y1 counter	NPY-Y1 agonist 2	CNGC inh	NPY-Y2 ag 2
O=C1CSC2(CN3CCC2CC3)N1 (stereo not given)	2	-10	0	3	.	.	.	.	.
COc1cccc(NC(=O)N2CCC3(CC2)OCCO3)c1	-2	5	-2	-2	.	.	.	.	.
O=C1Nc2ccccc2/C1=C/c1nc2ccccc2c(=O)n1-c1ccc(O)cc1	.	42*	44	.	33*	44	29*	35*	33*
Cc1nn(Cc2ccccc2)c(Cl)c1C(=O)OCC(=O)Nc1cccc2ccccc12	12	45*	25	-5	-19	-20	-12	-14	-8
Cc1cccc(N2CCc3c2nc2ccccc2c3N)c1	-1	68*!	-43	1	28	39	-18	1	23*
CCOc1cccc(C2NCc3ccccc3-n3cccc32)c1O (stereo not given)	1	-2	3	2	.	.	.	.	.
CCC(C)N=Cc1c(O)n(-c2ccccc2)c(=O)[nH]c1=O (stereo not given)	2	10	3	-2	.	.	.	.	.
O=c1c2ccccc2[nH]c(=S)n1-c1ccc(Br)cc1	.	32*	19	-5	5	17	0	11	-1
